The subject of series [1] is Plasma VEGF, bFGF, endostatin and IL8 and urine MMPs. Kind of series: Pharmacodynamic biomarkers in plasma and urine. Format: in vivo, human. Conditions: baseline vs day 7–14 of cycle 1, or baseline vs end of cycle 2. A digest of the protocol: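 Plasma VEGF, bFGF, endostatin and IL8 and urine MMPs were measured by human immunoassays before course 1, once on days 7–14 of course 1, at each MRI scan, and at discontinuation or completion. The fold change was calculated as the later-timepoint value divided by the earlier-timepoint value.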

The conditions of series [2]: adults treated with a 5 mg flat dose; cited from earlier work.
The conditions of series [3]: pediatric MTD of 12mg/m^2/day; cited from earlier work.
Series [4] is described as follows: Steady-state plasma pharmacokinetics, day 28 of course 1. It is filed as in vivo, human.

SMILES strings stand for the structures.

One may read the Tmax as the time at which the peak concentration occurs. The term AUC denotes concentration integrated over time. Higher therefore signals more exposure.

For the molecule `COc1cc2c(Oc3ccc4[nH]c(C)cc4c3F)ncnc2cc1OCCCN1CCCC1` [cediranib, Cediranib], the “changes in MMP-9, MMP-9 Dimers or MMP-9/NGAL” value in series [1] is on record as “No significant changes”. Also, the “steady-state systemic exposure (AUC)” value in series [2] was 226 ng·h/mL. The “median AUC(0-inf)” value in series [3] is 900 ng·h/mL. The “median Cmax” value in series [3] was 67 ng/mL. In addition, the “Css,min, median” value in series [4] (20mg/m^2 QD, day 28 pre-dose trough) is reported as 11.5 ng/mL. Moreover, the “Css,max, median” value in series [4] (day 28, steady state, plasma) was determined as 48.0 ng/mL. Besides, in series [4] (human, plasma, oral), the Tmax is 2 to 6 h. The AUC is 892 ng·h/mL in series [4] (human, plasma, oral, 32 mg/m2, steady-state AUC0—tlast, 32mg/m^2 QD, n=2); 522 to 1260 ng·h/mL in series [4] (human, plasma, oral, 32 mg/m2, steady-state AUC0—tlast, range, 32mg/m^2 QD, n=2); 770 ng·h/mL in series [4] (human, plasma, oral, 40 mg/m2, steady-state AUC0—tlast, 40mg/m^2 QD, n=1).
